Measured values taken from ChEMBL document CHEMBL5390262, “Further Studies on the Highly Active Des-C-Ring and Aromatic-D-Ring Analogues of 1α,25-Dihydroxyvitamin D3 (Calcitriol): Refinement of the Side Chain” (J Med Chem, 2023).
The source made the active and inactive calls. The calls are words filed in the database; no cut-off is given here.

What was measured:
MDA-MB-231 [1] = assay: Antiproliferative activity against human MDA-MB-231 cells assessed as decrease in cell proliferation at 0.1 uM incubated for 48 hrs in presence of cisplatin by MTT assay; format: functional, cell-based
How it was run: (§1)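 MDA-MB-231 cells seeded at 2 x 10^5 cells/well in medium with charcoal-treated FCS, then treated 24 h later with compound at 10^-7 M (ethanol vehicle) for 48 h, alone or together with cisplatin 25 μM. Read by MTT, DMSO solubilization, absorbance at 570 nm. Expressed as percent inhibition of proliferation relative to ethanol control normalized to 100%.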

Vitamin D3 receptor = target: T1, Vitamin D3 receptor (Homo sapiens, UniProt P11473); assay: Binding affinity to full length human VDR by Competitive binding assay
T1 sequence (P11473 whole entry): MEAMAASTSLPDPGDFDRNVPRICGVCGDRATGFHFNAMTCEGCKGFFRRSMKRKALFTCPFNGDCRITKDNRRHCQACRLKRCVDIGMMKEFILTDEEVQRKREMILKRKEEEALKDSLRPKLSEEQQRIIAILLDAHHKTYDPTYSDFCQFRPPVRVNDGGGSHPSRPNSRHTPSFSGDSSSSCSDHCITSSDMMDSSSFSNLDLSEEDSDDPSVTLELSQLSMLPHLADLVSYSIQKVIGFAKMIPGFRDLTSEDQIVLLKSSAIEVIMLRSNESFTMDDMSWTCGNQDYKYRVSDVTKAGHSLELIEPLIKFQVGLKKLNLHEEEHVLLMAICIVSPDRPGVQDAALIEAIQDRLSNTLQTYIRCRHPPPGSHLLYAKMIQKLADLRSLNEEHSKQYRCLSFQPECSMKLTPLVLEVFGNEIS

HaCaT = assay: Induction of human HaCaT cells differentiation assessed as increase in formation of compact epithelioid islands at 0.1 microM incubated for 48 hrs by phase-contrast microscopy; format: functional, cell-based
How it was run: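 HaCaT keratinocytes in charcoal-treated FCS medium treated 24 h after plating with compound at 10^-7 M in ethanol for 48 h. Ethanol-treated controls. Differentiation judged by phase-contrast microscopy, e.g. compact epithelioid island formation.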

MCF7 = assay: Upregulation of Cadherin-1 protein expression in human MCF7 cells at 0.1 uM incubated for 48 hrs by Western blot analysis; format: functional, cell-based
How it was run: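 MCF-7 cells in charcoal-stripped FCS medium treated with compound at 10^-7 M (ethanol vehicle) for 48 h. E-cadherin protein detected by Western blot with GAPDH as loading control; bands quantified by densitometry.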

MDA-MB-231 [2] = assay: Antiproliferative activity against human MDA-MB-231 cells cultured as 3D spheroids assessed as decrease in cell growth by measuring the sphere diameter at 0.1 uM incubated for 6 days in presence of cisplatin by Phase-contrast microscopy; format: functional, cell-based; conditions: time 6.0 day
How it was run: (§2)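 3D culture: single-cell suspension of MDA-MB-231 (5x10^3 cells/100 μL) grown 4 days on a cell-repellent surface. Then treated 6 days with compound at 10^-7 M, given every other day, with or without cisplatin 25 μM. Ethanol control. Sphere growth quantified as relative units; mean ± SD.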

MDA-MB-231 [3] = assay: Antiproliferative activity against human MDA-MB-231 cells assessed as decrease in cell proliferation at 0.1 uM incubated for 48 hrs by MTT assay; format: functional, cell-based; how it was run: as §1
MDA-MB-231 [4] = assay: Antiproliferative activity against human MDA-MB-231 cells cultured as 3D spheroids assessed as decrease in cell growth by measuring the sphere diameter at 0.1 uM incubated for 6 days by Phase-contrast microscopy; format: functional, cell-based; conditions: time 6.0 day; how it was run: as §2
Mus musculus = assay: Effect on hypercalcemic activity in Swiss CD-1 mouse assessed as increase in serum calcium level at 0.3 microg/kg,ip using sesame oil as vehicle for 21 days on every other day by QuantiChom calcium assay; format: functional; conditions: dose 0.3 µg/kg, time 21.0 day
How it was run: (§3)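 Groups of 5 male Swiss CD-1 mice given 0.3 μg/kg i.p. every other day for 21 days in sesame oil vehicle; sesame oil alone as control. Body weight recorded at day 21. Serum calcium measured at end of test by colorimetric calcium assay kit. Mean ± SD, n=5.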

[5] = Toxicity in Swiss CD-1 mouse assessed as body weight change at 0.3 microg/kg,ip using sesame oil as vehicle for 21 days on every other day; conditions: in vivo, 0.0003 mg/kg, 504 h, dose 0.3 µg/kg, time 21 day; how it was run: as §3

SMILES | IC50 (Vitamin D3 receptor) [nM] | Activity (MDA-MB-231 [1]) | Activity (HaCaT) | Activity (MCF7) | Activity (MDA-MB-231 [2]) | Activity (MDA-MB-231 [3]) | Activity (MDA-MB-231 [4]) | Activity (Mus musculus) | Activity [5]
C=C1/C(=C\C=C(/C)c2cccc(CCC#CCC(O)(C(F)(F)F)C(F)(F)F)c2)C[C@@H](O)C[C@@H]1O | 45.7 | Active | Active | Active | Active | Active | inactive | inactive | Non-Toxic
C=C1/C(=C\C=C2/CCC[C@]3(C)[C@@H]([C@H](C)CCCC(C)(C)O)CC[C@@H]23)C[C@@H](O)C[C@@H]1O [CALCITRIOL] | – | Active | Active | Active | Active | Active | inactive | Active | Toxic

Now from value to compound, other results behind:

IC50 (Vitamin D3 receptor) [nM] | SMILES | Activity (MDA-MB-231 [1]) | Activity (HaCaT) | Activity (MCF7) | Activity (MDA-MB-231 [2]) | Activity (MDA-MB-231 [3]) | Activity (MDA-MB-231 [4]) | Activity (Mus musculus) | Activity [5]
4.64 | C=C1/C(=C\C=C(/CC)c2cccc(CCC#CCC(O)(C(F)(F)F)C(F)(F)F)c2)C[C@@H](O)C[C@@H]1O | Active | Active | Active | Active | Active | inactive | inactive | Non-Toxic
7.47 | C=C1/C(=C\C=C(/CC)c2cccc(CCC#CCC(C)(C)O)c2)C[C@@H](O)C[C@@H]1O | Active | Active | Active | Active | Active | inactive | inactive | Non-Toxic
2.91 | C=C1/C(=C\C=C(/CC)c2cccc(CCCCCC(O)(C(F)(F)F)C(F)(F)F)c2)C[C@@H](O)C[C@@H]1O | Active | Active | Active | Active | Active | inactive | inactive | Non-Toxic
